Test system: FKBP12^F36V-PTPN2 H1975 cells
Experiment: Cell viability by CellTiter-Glo, FKBP12F36V-PTPN2 H1975
Format: cell-based
Conditions: read-out: IC50, cell viability; 6 days
In short: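 H1975 cells lentivirally transduced to express Flag-FKBP12F36V-PTPN2 (TC45 short isoform) were seeded at 3000 cells/well in full medium for 24 h. They were then treated with test compound at a range of concentrations under serum-free conditions for 4 or 6 days. Viability was measured by CellTiter-Glo luminescence and normalised to DMSO controls. Three replicates, mean and SD.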

CN(C)C/C=C/C(=O)Nc1cc2c(Nc3ccc(F)c(Cl)c3)ncnc2cc1O[C@H]1CCOC1 [afatinib]
IC50: 2110 nM

Source: paper PMC10971414 (Science Advances, 2024)
